# Measured values taken from ChEMBL document CHEMBL1955801, “Synthesis, biological evaluation and molecular investigation of fluorinated peroxisome proliferator-activated receptors α/γ dual agonists” (Bioorg Med Chem, 2012).
# The source made the active and inactive calls. The calls are words filed in the database; no cut-off is given here.
# Columns and labels:
# [1] = molecular target: T1, Peroxisome proliferator-activated receptor gamma (Homo sapiens, UniProt P37231); assay: Agonist activity at GAL4-tagged human PPARgamma ligand binding domain expressed in HepG2 cells assessed as transactivation after 20 hrs by beta-galactosidase reporter gene assay; type: cell-based
# T1 sequence (P37231 whole entry): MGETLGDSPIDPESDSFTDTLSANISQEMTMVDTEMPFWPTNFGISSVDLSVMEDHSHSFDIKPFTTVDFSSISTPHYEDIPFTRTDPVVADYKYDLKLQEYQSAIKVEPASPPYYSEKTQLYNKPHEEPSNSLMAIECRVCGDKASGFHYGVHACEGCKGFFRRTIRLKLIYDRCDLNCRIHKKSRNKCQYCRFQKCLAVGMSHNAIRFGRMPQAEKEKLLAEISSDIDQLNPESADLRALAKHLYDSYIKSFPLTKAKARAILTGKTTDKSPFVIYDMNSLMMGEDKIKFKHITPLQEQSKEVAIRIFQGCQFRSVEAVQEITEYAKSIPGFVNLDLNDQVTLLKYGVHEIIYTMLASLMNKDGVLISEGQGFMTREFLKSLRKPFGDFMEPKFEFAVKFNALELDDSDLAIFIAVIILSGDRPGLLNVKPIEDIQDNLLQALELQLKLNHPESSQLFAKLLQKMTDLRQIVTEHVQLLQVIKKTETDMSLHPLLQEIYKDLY
# [2] = molecular target: T2, Peroxisome proliferator-activated receptor alpha (Homo sapiens) (UniProt Q07869); assay: Agonist activity at GAL4-tagged human PPARalpha ligand binding domain expressed in HepG2 cells assessed as transactivation after 20 hrs by beta-galactosidase reporter gene assay relative to Wy-14643; type: cell-based
# T2 sequence (whole entry): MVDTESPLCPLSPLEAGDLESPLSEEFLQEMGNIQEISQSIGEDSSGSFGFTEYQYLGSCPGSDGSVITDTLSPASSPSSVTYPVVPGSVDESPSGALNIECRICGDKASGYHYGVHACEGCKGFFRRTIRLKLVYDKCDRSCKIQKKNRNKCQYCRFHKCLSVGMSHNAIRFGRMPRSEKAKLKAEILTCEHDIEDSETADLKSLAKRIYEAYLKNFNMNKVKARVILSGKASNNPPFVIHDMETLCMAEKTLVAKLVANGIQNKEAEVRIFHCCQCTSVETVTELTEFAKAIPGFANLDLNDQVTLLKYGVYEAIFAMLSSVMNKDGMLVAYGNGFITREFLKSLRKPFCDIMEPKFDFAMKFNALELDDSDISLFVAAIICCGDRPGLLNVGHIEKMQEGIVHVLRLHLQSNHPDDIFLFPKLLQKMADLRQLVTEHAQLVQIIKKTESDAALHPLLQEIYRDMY
# Procedure, shortened: (§1)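 HepG2 cells were grown in MEM with 10% heat-inactivated FBS and penicillin/streptomycin at 37 °C in 5% CO2. They were seeded at 10^5 cells/well in triplicate and calcium-phosphate transfected 24 h later with GAL4-PPARα LBD (30 ng), pGAL5TKpGL3 luciferase reporter (100 ng) and pCMVβgal (250 ng). Ligands were applied for 20 h. Luciferase was read with β-galactosidase measured alongside. Wy-14,643 was the reference. Experiments were repeated at least twice.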
# [3] = molecular target: T3, Peroxisome proliferator-activated receptor gamma (Homo sapiens) (UniProt P37231); assay: Agonist activity at GAL4-tagged human PPARgamma ligand binding domain expressed in HepG2 cells assessed as transactivation after 20 hrs by beta-galactosidase reporter gene assay relative to pioglitazone; type: cell-based
# T3 sequence (whole entry): T1 sequence (P37231 whole entry)
# Procedure, shortened: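 HepG2 cells were cultured in MEM with 10% heat-inactivated FBS at 37 °C in 5% CO2 and seeded at 10^5 cells/well in triplicate. After 24 h they were calcium-phosphate transfected with GAL4-PPARγ LBD (30 ng), pGAL5TKpGL3 luciferase reporter (100 ng) and pCMVβgal (250 ng). Cells were treated with ligands for 20 h. Luciferase and β-galactosidase activities were measured in extracts. Pioglitazone was the reference. Experiments were run at least twice.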
# [4] = molecular target: T4, Peroxisome proliferator-activated receptor alpha (Homo sapiens, UniProt Q07869); assay: Agonist activity at GAL4-tagged human PPARalpha ligand binding domain expressed in HepG2 cells assessed as transactivation after 20 hrs by beta-galactosidase reporter gene assay; type: cell-based
# T4 sequence (Q07869 whole entry): T2 sequence (whole entry)
# Procedure, shortened: as §1, with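 “alongside.” for “alongside. Wy-14,643 was the reference.”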
# [5] = molecular target: T1, Peroxisome proliferator-activated receptor gamma; assay: Agonist activity at GAL4-tagged human PPARgamma ligand binding domain expressed in HepG2 cells assessed as transactivation at 5 to 10 uM after 20 hrs by beta-galactosidase reporter gene assay; type: cell-based
# [6] = molecular target: T3, Peroxisome proliferator-activated receptor gamma (Homo sapiens); details: HepG2, 5 to 10 uM
# [7] = molecular target: T4, Peroxisome proliferator-activated receptor alpha; assay: Agonist activity at GAL4-tagged human PPARalpha ligand binding domain expressed in HepG2 cells assessed as transactivation at 5 to 10 uM after 20 hrs by beta-galactosidase reporter gene assay; type: cell-based
# [8] = molecular target: T2, Peroxisome proliferator-activated receptor alpha (Homo sapiens); details: HepG2, 5 to 10 uM
Structure (SMILES),EC50 [1] [µM],Emax [2] [%],Emax [3] [%],EC50 [4] [µM],EC50 [5],Emax [6],EC50 [7],Emax [8]
O=C(O)C(Cc1ccc(F)cc1)Oc1ccc(Cl)cc1 (racemic),5.2,66,57,5.4,,,,
Cc1cccc(Nc2cc(Cl)nc(SCC(=O)O)n2)c1C [PIRINIXIC ACID],,,,,Not Active,inactive,,
O=C(O)[C@H](Cc1ccccc1)Oc1ccc(Cl)cc1F,2.5,101,84,2.2,,,,
O=C(O)C(Cc1ccccc1)Oc1ccccc1F (racemic),19,36,26,22.3,,,,
O=C(O)C(Cc1ccc(Cl)cc1)Oc1ccc(Cl)cc1F (racemic),0.9,76,69,1.4,,,,
O=C(O)[C@H](Cc1ccccc1)Oc1ccc(F)cc1,35.2,55,58,24.8,,,,
O=C(O)C(Cc1cccc(F)c1)Oc1ccc(Cl)cc1 (racemic),3.5,65,52,5.1,,,,
CCc1ccc(CCOc2ccc(CC3SC(=O)NC3=O)cc2)nc1 (stereo not given) [PIOGLITAZONE],,,,,,,Not Active,inactive
O=C(O)[C@H](Cc1ccccc1)Oc1ccc(C(F)(F)F)cc1,,81,59,,,,,
O=C(O)C(Cc1ccccc1)Oc1cccc(F)c1 (racemic),41,57,33,21,,,,
O=C(O)C(Oc1ccc(Cl)cc1F)c1ccccc1 (stereo not given),32,88,11,19,,,,
O=C(O)C(Cc1ccccc1)Oc1ccc(Cl)c(F)c1 (stereo not given),14.1,51,40,6.5,,,,
O=C(O)C(Cc1ccccc1F)Oc1ccc(Cl)cc1 (racemic),4.9,66,59,6.6,,,,
O=C(O)[C@H](Cc1ccc(Cl)cc1)Oc1ccc(Cl)cc1F,0.5,76,70,1,,,,
O=C(O)C(Cc1ccccc1)Oc1ccccc1C(F)(F)F (racemic),30,,13,,,,Not Active,

# Further lines, with some results ahead:
EC50 [1] [µM],Emax [2] [%],Emax [3] [%],EC50 [4] [µM],EC50 [5],Emax [6],EC50 [7],Structure (SMILES),Emax [8]
5.8,59,21,2.5,,,,O=C(O)C(Cc1ccccc1)Oc1ccc(Cl)c(C(F)(F)F)c1 (stereo not given),
9.6,90,77,4.9,,,,O=C(O)[C@H](Cc1ccccc1)Oc1ccc(Cl)cc1,
16.4,38,24,10.3,,,,O=C(O)C(Oc1ccc(Cl)cc1F)c1ccc(Cl)cc1 (stereo not given),
11.6,,20,,,,Not Active,O=C(O)C(Cc1cccc(F)c1)Oc1ccccc1C(F)(F)F (racemic),
10,,13,,,,Not Active,O=C(O)C(Oc1cccc(C(F)(F)F)c1)c1ccc(Cl)cc1 (stereo not given),inactive
15.9,71,44,9.8,,,,O=C(O)[C@H](Cc1ccccc1)Oc1cccc(C(F)(F)F)c1,
2.4,101,83,4.5,,,,O=C(O)C(Cc1cccc(F)c1)Oc1ccc(Cl)cc1F (racemic),
